Assay results published in publication PMC3517215 (Journal of medicinal chemistry, 2011).
Values joined by “and” are separate entries in the source; they are usually repeats but may differ in a detail not shown here. Equal entries are not always repeated.

Biological target: T1, human sEH (Homo sapiens, UniProt P34913)
T1 sequence (P34913 1-555): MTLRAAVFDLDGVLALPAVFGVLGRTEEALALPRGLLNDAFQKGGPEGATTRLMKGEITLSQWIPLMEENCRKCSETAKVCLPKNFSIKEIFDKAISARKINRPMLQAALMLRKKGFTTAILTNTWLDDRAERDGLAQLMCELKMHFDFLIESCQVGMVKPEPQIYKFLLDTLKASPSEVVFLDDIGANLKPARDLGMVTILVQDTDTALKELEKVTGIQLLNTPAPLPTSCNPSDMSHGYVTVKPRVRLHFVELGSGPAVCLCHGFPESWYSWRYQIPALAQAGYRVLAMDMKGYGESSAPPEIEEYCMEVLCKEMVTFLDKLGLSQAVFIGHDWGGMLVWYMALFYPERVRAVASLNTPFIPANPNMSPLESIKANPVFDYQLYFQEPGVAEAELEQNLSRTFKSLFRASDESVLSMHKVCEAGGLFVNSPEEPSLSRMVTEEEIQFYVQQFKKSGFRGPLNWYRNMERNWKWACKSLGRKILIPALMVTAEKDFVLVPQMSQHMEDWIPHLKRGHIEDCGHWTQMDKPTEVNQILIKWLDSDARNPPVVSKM
Experiment: Human sEH inhibition, fluorescent assay with CMNPC substrate
Assay type: biochemical
How it was run: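 Recombinant human sEH from baculovirus-infected Sf9 cells, purified by His-tag affinity, TEV cleavage and anion exchange. Enzyme (1 nM) preincubated 10 min with test compound (DMSO) in 25 mM Bis-Tris/HCl pH 7.0 at 30 °C, then CMNPC added (5 μM). 6-Methoxy-2-naphthaldehyde fluorescence (ex 330/em 465 nm) read over 10 min. IC50 by regression of ≥6 points (≥3 linear); mean of three runs.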

Question: Which “fold improvement in inhibition relative to compounds 4 or 5” value does the source give for `O=C(NCCCc1ccccc1)C1CCCCC1` [Compound 6] here?
Answer: > 5 fold

Question: `O=C(NCCCc1ccccc1)C1CC=CCC1` (stereo not shown) [Compound 7] was tested. Which “fold improvement in inhibition relative to compounds 4 or 5” value did it give?
Answer: > 5 fold

Question: For `O=C(NCCCc1ccccc1)C1CCC(C(F)(F)F)CC1` (stereo not shown) [Compound 8], which “fold improvement over the non-substituted derivatives (4–7)” value is on record?
Answer: 3.5–15 fold

Question: For `CC(C)(C)C1CCC(C(=O)NCCCc2ccccc2)CC1` (stereo not shown) [Compound 9], which “fold improvement over the non-substituted derivatives (4–7)” value is on record?
Answer: 3.5–15 fold

Question: How did the “fold improvement in inhibition potency relative to compound 19” value turn out when `O=C(NCCCc1ccccc1)C1CCc2ccccc2C1` (stereo not shown) [Compound 20] was run?
Answer: 3 fold

Question: Which “fold decrease in inhibition potency relative to compound 19” value does the source give for `O=C(NCCc1ccccc1)C12CC3CC(CC(C3)C1)C2` [Compound 25] here?
Answer: 4–6 fold

Question: Which “fold decrease in inhibition potency relative to compound 19” value does the source give for `O=C(NCCCCc1ccccc1)C12CC3CC(CC(C3)C1)C2` [Compound 26] here?
Answer: 4–6 fold

Question: How did the “fold better inhibition in comparison with compound 28” value turn out when `CCOC(=O)c1ccc(NC(=O)C23CC4CC(CC(C4)C2)C3)cc1` [Compound 27] was run?
Answer: > 10 fold

Question: With `COC(=O)c1ccc(CNC(=O)C23CC4CC(CC(C4)C2)C3)cc1` [Compound 29] as the compound, how does the “fold better inhibition than compound 27” value read?
Answer: ~10 fold

Question: `COC(=O)c1ccc(CCNC(=O)C23CC4CC(CC(C4)C2)C3)cc1` [Compound 30] was tested. Which “fold loss in inhibition potency relative to compound 29” value did it give?
Answer: > 7 fold

Question: How did the “fold loss in inhibition potency relative to compound 29” value turn out when `COC(=O)c1ccc2cc(NC(=O)C34CC5CC(CC(C5)C3)C4)ccc2c1` [Compound 31, methyl 6-(1-adamantanecarboxamido)naphthalene-2-carboxylate] was run?
Answer: 7 fold and > 7 fold

Question: How did the “fold improvement relative to compound 29” value turn out when `COC(=O)c1ccc(CNC(=O)C2CCc3ccccc3C2)cc1` (stereo not shown) [Compound 32, methyl 4-((1,2,3,4-tetrahydronaphthalene-2-carboxamido)methyl)benzoate] was run?
Answer: 5 fold

Question: With `COC(=O)c1ccc(CNC(=O)c2ccc3ccccc3c2)cc1` [Compound 33] as the compound, how does the “fold less potent compared to compound 32” value read?
Answer: 3 fold
